ChEMBL document CHEMBL4725348, “Rational Design and Evaluation of 6-(Pyrimidin-2-ylamino)-3,4-dihydroquinoxalin-2(1H)-ones as Polypharmacological Inhibitors of BET and Kinases” (J Med Chem, 2020)

target: ALK tyrosine kinase receptor (Homo sapiens, UniProt Q9UM73); experiment: Inhibition of ALK (unknown origin)
Sequence (Q9UM73 whole entry): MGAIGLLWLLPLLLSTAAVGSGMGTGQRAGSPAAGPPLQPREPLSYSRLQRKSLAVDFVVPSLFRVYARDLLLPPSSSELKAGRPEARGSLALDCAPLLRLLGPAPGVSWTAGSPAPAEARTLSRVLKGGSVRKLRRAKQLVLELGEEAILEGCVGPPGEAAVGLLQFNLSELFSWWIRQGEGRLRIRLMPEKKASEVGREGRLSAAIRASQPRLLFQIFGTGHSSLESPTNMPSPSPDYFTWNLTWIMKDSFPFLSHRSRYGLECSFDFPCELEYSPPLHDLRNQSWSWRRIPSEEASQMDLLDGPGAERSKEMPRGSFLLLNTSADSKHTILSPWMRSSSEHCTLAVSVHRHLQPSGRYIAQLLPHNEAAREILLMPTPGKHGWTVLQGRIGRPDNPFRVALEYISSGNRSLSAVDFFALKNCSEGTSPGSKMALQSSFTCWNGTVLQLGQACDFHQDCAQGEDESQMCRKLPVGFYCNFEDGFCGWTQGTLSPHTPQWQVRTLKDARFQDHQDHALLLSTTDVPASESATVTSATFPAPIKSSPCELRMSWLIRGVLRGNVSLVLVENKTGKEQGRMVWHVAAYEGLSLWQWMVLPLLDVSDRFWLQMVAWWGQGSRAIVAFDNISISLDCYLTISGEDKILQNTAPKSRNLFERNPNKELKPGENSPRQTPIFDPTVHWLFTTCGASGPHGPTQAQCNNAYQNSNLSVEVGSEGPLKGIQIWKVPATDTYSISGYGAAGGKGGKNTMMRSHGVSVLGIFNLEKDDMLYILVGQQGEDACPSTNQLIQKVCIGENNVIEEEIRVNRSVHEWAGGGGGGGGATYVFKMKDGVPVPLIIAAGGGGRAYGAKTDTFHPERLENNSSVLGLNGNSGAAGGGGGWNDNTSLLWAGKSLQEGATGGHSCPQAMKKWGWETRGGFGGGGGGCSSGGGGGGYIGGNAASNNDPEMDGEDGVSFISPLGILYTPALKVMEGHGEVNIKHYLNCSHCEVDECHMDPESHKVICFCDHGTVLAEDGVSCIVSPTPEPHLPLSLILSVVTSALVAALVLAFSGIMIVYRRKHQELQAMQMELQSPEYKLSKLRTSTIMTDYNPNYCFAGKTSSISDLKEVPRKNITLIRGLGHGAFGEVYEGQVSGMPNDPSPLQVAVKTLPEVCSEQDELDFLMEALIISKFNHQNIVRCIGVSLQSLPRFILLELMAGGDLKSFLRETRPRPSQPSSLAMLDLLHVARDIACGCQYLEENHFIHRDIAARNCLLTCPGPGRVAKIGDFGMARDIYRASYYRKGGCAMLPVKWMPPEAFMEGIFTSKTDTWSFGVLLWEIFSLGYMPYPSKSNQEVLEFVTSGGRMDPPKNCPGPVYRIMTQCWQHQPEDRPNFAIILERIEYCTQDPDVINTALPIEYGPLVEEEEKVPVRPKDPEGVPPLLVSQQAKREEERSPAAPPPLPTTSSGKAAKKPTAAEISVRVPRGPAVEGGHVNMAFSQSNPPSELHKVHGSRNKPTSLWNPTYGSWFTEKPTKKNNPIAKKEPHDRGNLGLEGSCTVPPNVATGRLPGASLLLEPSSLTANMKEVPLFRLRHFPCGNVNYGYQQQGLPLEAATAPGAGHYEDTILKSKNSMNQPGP

Row | SMILES | IC50
1 | CCOc1cc(C2CCN(C)CC2)ccc1Nc1ncc2c(n1)N(Cc1cc(C)cs1)[C@H](CC)C(=O)N2C | 17 nM

target: T1, Bromodomain-containing protein 4 (Homo sapiens, UniProt O60885); experiment: Inhibition of His6-tagged BRD4 bromodomain 1 (unknown origin) expressed in Escherichia coli Bl21(DE3) cells at 1 uM incubated for 4 hrs by FP assay relative to control
Summary of the method: (§1)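 Fluorescence polarization. Purified bromodomain (His6 tag removed with TEV, size-exclusion purified) equilibrated with fluorescent ligand. Compound or DMSO (2‰ final) then added and left 4 h at room temperature in the dark. Anisotropy read at ex 485/em 530 nm. IC50 values are means of at least two independent experiments; single-point inhibition tested at the listed concentration.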

Row | SMILES | inhibition
2 | Cc1noc(C)c1-c1cccc(Nc2nccc(-c3ccncc3)n2)c1 | 37.7%
3 | Cc1noc(C)c1-c1cccc(Nc2nccc(-c3ccccc3)n2)c1 | 2.2%

target: T1, Bromodomain-containing protein 4; experiment: Inhibition of His6-tagged BRD4 bromodomain 1 (unknown origin) expressed in Escherichia coli Bl21(DE3) cells incubated for 4 hrs by FP assay; summary of the method: as §1

Row | SMILES | IC50
4 | CC(C)N1c2cc(Nc3nccc(-c4ccc(N)cc4)n3)ccc2N(C)C(=O)[C@H]1C | 480 nM
5 | CC(C)N1c2cc(Nc3ncc(Cl)c(-c4cncc5ccccc45)n3)ccc2N(C)C(=O)[C@H]1C | 58.1 nM
6 | CCNc1cccc(-c2ccnc(Nc3ccc4c(c3)N(C(C)C)[C@H](C)C(=O)N4C)n2)c1 | 319 nM
7 | CC(C)N1c2cc(Nc3nccc(-c4cccc5[nH]ccc45)n3)ccc2N(C)C(=O)[C@H]1C | 288 nM
8 | CC(C)Nc1cccc(-c2ccnc(Nc3ccc4c(c3)N(C(C)C)[C@H](C)C(=O)N4C)n2)c1 | 268 nM
9 | CC(C)N1c2cc(Nc3nccc(-c4cccc5nn(C)cc45)n3)ccc2N(C)C(=O)[C@H]1C | 168 nM
10 | CC(C)N1c2cc(Nc3nccc(-c4c[nH]c5ccccc45)n3)ccc2N(C)C(=O)[C@H]1C | 329 nM
11 | Cc1cccc(-c2ccnc(Nc3ccc4c(c3)N(C(C)C)[C@H](C)C(=O)N4C)n2)c1 | 760 nM
12 | Cc1ccc(-c2ccnc(Nc3ccc4c(c3)N(C(C)C)[C@H](C)C(=O)N4C)n2)cc1 | 5850 nM
13 | Cc1cc(F)ccc1-c1ccnc(Nc2ccc3c(c2)N(C(C)C)[C@H](C)C(=O)N3C)n1 | 156 nM
14 | CC(C)N1c2cc(Nc3nccc(-c4ccncc4)n3)ccc2N(C)C(=O)[C@H]1C | 83 nM
15 | CC(C)N1c2cc(Nc3nccc(-c4cccc(N)c4)n3)ccc2N(C)C(=O)[C@H]1C | 120 nM
16 | CC(C)N1c2cc(Nc3nccc(-c4ccccc4N)n3)ccc2N(C)C(=O)[C@H]1C | 251 nM
17 | CC(C)N1c2cc(Nc3cccc(-c4ccccc4)c3)ccc2N(C)C(=O)[C@H]1C | 357 nM
18 | CC(C)N1c2cc(Nc3nccc(-c4ccccc4)n3)ccc2N(C)C(=O)[C@H]1C | 193 nM
19 | Cc1cnc(Nc2ccc3c(c2)N(C(C)C)[C@H](C)C(=O)N3C)nc1-c1cncc2ccccc12 | 19.1 nM
20 | Cc1ccccc1-c1ccnc(Nc2ccc3c(c2)N(C(C)C)[C@H](C)C(=O)N3C)n1 | 271 nM

target: T2, Cyclin-dependent kinase 9 (Homo sapiens, UniProt P50750); experiment: Inhibition of human CDK9 at 1 uM by mobility shift assay relative to control
T2 sequence (P50750 whole entry): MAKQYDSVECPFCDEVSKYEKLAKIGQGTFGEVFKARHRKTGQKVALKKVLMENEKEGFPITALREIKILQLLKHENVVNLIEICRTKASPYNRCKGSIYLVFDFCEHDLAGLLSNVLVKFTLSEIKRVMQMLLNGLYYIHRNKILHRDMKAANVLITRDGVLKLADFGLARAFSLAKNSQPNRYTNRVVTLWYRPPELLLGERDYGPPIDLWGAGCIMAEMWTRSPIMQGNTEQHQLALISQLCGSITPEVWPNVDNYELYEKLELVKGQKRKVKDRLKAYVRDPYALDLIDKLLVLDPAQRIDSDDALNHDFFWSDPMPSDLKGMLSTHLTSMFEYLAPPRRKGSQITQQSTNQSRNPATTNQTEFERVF
Summary of the method: (§2)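 Recombinant CDK9 incubated with compound and CTD3 peptide substrate. Activity read by Caliper mobility-shift; Dinaciclib served as positive control. IC50 values are means of at least two independent experiments.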

Row | SMILES | inhibition
21 | CC(C)N1c2cc(Nc3nccc(-c4c[nH]c5ccccc45)n3)ccc2N(C)C(=O)[C@H]1C | 58.6%
22 | CC(C)N1c2cc(Nc3nccc(-c4ccncc4)n3)ccc2N(C)C(=O)[C@H]1C | 98%
23 | CC(C)N1c2cc(Nc3cccc(-c4ccccc4)c3)ccc2N(C)C(=O)[C@H]1C | 1.3%
24 | CC(C)N1c2cc(Nc3nccc(-c4ccccc4)n3)ccc2N(C)C(=O)[C@H]1C | 102%
25 | Cc1ccccc1-c1ccnc(Nc2ccc3c(c2)N(C(C)C)[C@H](C)C(=O)N3C)n1 | 1%

target: T2, Cyclin-dependent kinase 9; experiment: Inhibition of human CDK9 at 100 nM by mobility shift assay relative to control; summary of the method: as §2

Row | SMILES | inhibition
26 | CC(C)N1c2cc(Nc3nccc(-c4c[nH]c5ccccc45)n3)ccc2N(C)C(=O)[C@H]1C | 7.6%
27 | CC(C)N1c2cc(Nc3nccc(-c4ccncc4)n3)ccc2N(C)C(=O)[C@H]1C | 94.5%
28 | CC(C)N1c2cc(Nc3cccc(-c4ccccc4)c3)ccc2N(C)C(=O)[C@H]1C | -6.1%
29 | CC(C)N1c2cc(Nc3nccc(-c4ccccc4)n3)ccc2N(C)C(=O)[C@H]1C | 83.4%
30 | Cc1ccccc1-c1ccnc(Nc2ccc3c(c2)N(C(C)C)[C@H](C)C(=O)N3C)n1 | 1.5%

target: Cyclin-dependent kinase 6 (Homo sapiens) (UniProt Q00534); experiment: Inhibition of CDK6 (unknown origin) at 1 uM relative to control
Sequence (Q00534 whole entry): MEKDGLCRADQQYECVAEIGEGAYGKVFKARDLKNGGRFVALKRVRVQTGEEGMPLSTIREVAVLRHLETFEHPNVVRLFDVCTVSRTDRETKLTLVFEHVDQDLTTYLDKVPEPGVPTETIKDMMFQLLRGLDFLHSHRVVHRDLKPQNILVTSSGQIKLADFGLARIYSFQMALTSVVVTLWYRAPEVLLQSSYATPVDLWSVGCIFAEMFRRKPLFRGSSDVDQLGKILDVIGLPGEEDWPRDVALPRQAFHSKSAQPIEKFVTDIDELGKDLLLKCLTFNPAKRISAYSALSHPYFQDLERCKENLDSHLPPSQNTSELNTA

Row | SMILES | inhibition
31 | CC(C)N1c2cc(Nc3nccc(-c4ccncc4)n3)ccc2N(C)C(=O)[C@H]1C | 7.7%
32 | CC(C)N1c2cc(Nc3cccc(-c4ccccc4)c3)ccc2N(C)C(=O)[C@H]1C | 0.9%
33 | CC(C)N1c2cc(Nc3nccc(-c4ccccc4)n3)ccc2N(C)C(=O)[C@H]1C | 4.8%

target: Cyclin-dependent kinase 6 (Homo sapiens) (UniProt Q00534); experiment: Inhibition of CDK6 (unknown origin) at 100 nM relative to control

Row | SMILES | inhibition
34 | CC(C)N1c2cc(Nc3nccc(-c4ccncc4)n3)ccc2N(C)C(=O)[C@H]1C | 0.2%
35 | CC(C)N1c2cc(Nc3cccc(-c4ccccc4)c3)ccc2N(C)C(=O)[C@H]1C | 1.8%
36 | CC(C)N1c2cc(Nc3nccc(-c4ccccc4)n3)ccc2N(C)C(=O)[C@H]1C | -0.8%

target: Phosphatidylinositol 4,5-bisphosphate 3-kinase catalytic subunit alpha isoform (Homo sapiens) (UniProt P42336); experiment: Inhibition PI3Kalpha (unknown origin) at 1 uM relative to control
Sequence (P42336 whole entry, canonical isoform): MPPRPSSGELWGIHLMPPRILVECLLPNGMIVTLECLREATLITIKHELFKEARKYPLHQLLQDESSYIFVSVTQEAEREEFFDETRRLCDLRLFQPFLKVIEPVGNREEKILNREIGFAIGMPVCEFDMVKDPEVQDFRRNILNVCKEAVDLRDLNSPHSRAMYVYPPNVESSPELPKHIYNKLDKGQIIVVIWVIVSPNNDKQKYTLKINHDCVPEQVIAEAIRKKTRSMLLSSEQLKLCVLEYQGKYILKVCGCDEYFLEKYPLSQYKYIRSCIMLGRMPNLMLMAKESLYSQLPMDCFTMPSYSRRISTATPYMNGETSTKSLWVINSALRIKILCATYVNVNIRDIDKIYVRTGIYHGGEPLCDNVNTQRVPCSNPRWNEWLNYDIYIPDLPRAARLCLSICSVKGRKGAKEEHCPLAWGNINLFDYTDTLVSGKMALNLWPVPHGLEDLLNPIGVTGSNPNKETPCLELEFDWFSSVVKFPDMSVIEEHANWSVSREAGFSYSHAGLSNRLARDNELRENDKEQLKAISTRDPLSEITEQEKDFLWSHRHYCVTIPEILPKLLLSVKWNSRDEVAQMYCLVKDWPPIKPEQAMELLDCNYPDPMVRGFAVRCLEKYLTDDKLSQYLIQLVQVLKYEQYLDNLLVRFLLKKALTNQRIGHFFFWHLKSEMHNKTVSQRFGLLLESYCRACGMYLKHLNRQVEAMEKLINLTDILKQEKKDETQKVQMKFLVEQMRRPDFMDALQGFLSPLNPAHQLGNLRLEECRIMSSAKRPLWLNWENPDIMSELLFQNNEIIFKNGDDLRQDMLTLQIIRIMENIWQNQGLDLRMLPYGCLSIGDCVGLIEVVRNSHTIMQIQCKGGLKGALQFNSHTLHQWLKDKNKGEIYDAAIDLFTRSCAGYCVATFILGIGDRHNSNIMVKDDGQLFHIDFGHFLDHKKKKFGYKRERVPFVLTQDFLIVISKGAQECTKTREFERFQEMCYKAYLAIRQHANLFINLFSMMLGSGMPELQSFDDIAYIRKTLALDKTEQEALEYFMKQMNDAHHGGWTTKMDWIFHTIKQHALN

Row | SMILES | inhibition
37 | CC(C)N1c2cc(Nc3nccc(-c4ccncc4)n3)ccc2N(C)C(=O)[C@H]1C | 82.4%
38 | CC(C)N1c2cc(Nc3cccc(-c4ccccc4)c3)ccc2N(C)C(=O)[C@H]1C | 6.1%
39 | CC(C)N1c2cc(Nc3nccc(-c4ccccc4)n3)ccc2N(C)C(=O)[C@H]1C | 22.9%

target: Phosphatidylinositol 4,5-bisphosphate 3-kinase catalytic subunit alpha isoform (Homo sapiens) (UniProt P42336); experiment: Inhibition PI3Kalpha (unknown origin) at 100 nM relative to control

Row | SMILES | inhibition
40 | CC(C)N1c2cc(Nc3nccc(-c4ccncc4)n3)ccc2N(C)C(=O)[C@H]1C | 37.5%
41 | CC(C)N1c2cc(Nc3cccc(-c4ccccc4)c3)ccc2N(C)C(=O)[C@H]1C | -4.8%
42 | CC(C)N1c2cc(Nc3nccc(-c4ccccc4)n3)ccc2N(C)C(=O)[C@H]1C | 0%

target: T3, Aurora kinase A (Homo sapiens) (UniProt O14965); experiment: Inhibition AuroraA (unknown origin) at 1 uM relative to control
T3 sequence (whole entry): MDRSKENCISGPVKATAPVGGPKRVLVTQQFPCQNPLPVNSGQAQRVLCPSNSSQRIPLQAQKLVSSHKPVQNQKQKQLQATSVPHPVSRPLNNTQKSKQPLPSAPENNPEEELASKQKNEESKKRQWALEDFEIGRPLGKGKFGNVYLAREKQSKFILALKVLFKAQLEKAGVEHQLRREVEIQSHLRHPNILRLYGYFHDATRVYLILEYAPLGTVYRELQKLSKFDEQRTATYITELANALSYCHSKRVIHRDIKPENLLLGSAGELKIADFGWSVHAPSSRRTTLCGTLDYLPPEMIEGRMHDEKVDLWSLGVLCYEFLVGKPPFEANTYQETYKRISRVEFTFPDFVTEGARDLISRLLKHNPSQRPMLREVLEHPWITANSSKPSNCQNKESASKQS

Row | SMILES | inhibition
43 | CC(C)N1c2cc(Nc3nccc(-c4ccncc4)n3)ccc2N(C)C(=O)[C@H]1C | 43.7%
44 | CC(C)N1c2cc(Nc3cccc(-c4ccccc4)c3)ccc2N(C)C(=O)[C@H]1C | -1.5%

target: T3, Aurora kinase A (Homo sapiens); experiment: Inhibition AuroraA (unknown origin) at 100 nM relative to control

Row | SMILES | inhibition
45 | CC(C)N1c2cc(Nc3nccc(-c4ccncc4)n3)ccc2N(C)C(=O)[C@H]1C | 4%
46 | CC(C)N1c2cc(Nc3cccc(-c4ccccc4)c3)ccc2N(C)C(=O)[C@H]1C | -3.4%
47 | CC(C)N1c2cc(Nc3nccc(-c4ccccc4)n3)ccc2N(C)C(=O)[C@H]1C | 10.6%

target: T2, Cyclin-dependent kinase 9; experiment: Inhibition of human CDK9 by mobility shift assay relative to control; summary of the method: as §2

Row | SMILES | IC50
48 | CC(C)N1c2cc(Nc3nccc(-c4ccc(N)cc4)n3)ccc2N(C)C(=O)[C@H]1C | 48.9 nM
49 | CC(C)N1c2cc(Nc3ncc(Cl)c(-c4cncc5ccccc45)n3)ccc2N(C)C(=O)[C@H]1C | 23 nM
50 | CCNc1cccc(-c2ccnc(Nc3ccc4c(c3)N(C(C)C)[C@H](C)C(=O)N4C)n2)c1 | 37.8 nM
51 | CC(C)N1c2cc(Nc3nccc(-c4cccc5[nH]ccc45)n3)ccc2N(C)C(=O)[C@H]1C | 13.8 nM
52 | CC(C)Nc1cccc(-c2ccnc(Nc3ccc4c(c3)N(C(C)C)[C@H](C)C(=O)N4C)n2)c1 | 50.9 nM
53 | CC(C)N1c2cc(Nc3nccc(-c4cccc5nn(C)cc45)n3)ccc2N(C)C(=O)[C@H]1C | 110 nM
54 | Cc1cccc(-c2ccnc(Nc3ccc4c(c3)N(C(C)C)[C@H](C)C(=O)N4C)n2)c1 | 196 nM
55 | Cc1ccc(-c2ccnc(Nc3ccc4c(c3)N(C(C)C)[C@H](C)C(=O)N4C)n2)cc1 | 488 nM
56 | Cc1cc(F)ccc1-c1ccnc(Nc2ccc3c(c2)N(C(C)C)[C@H](C)C(=O)N3C)n1 | 578 nM
57 | CC(C)N1c2cc(Nc3nccc(-c4cccc(N)c4)n3)ccc2N(C)C(=O)[C@H]1C | 5.9 nM
58 | CC(C)N1c2cc(Nc3nccc(-c4ccccc4N)n3)ccc2N(C)C(=O)[C@H]1C | 39.2 nM
59 | Cc1cnc(Nc2ccc3c(c2)N(C(C)C)[C@H](C)C(=O)N3C)nc1-c1cncc2ccccc12 | 100 nM
